The record followed here is ChEMBL document CHEMBL3272048, “Syntheses and uncoupling activities of alkyl dithiocarbazates and alkyl pyridinecarbonyldithiocarbazates” (J Med Chem, 1978).

The source made the active and inactive calls. The calls are words filed in the database; no cut-off is given here.

Experiment [1] can be described thus: Uncoupling of electron transport protein complex in alkyl pyridine carbonyldithiocarbazates-stimulated rat liver mitochondria assessed as concentration required to 100% uncoupling. In a few lines:
(§1)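 Rat liver mitochondria were isolated by the Hogeboom method, with protein measured by Biuret. Protein varied by footnote, 1.33–2.12 mg/3.3 mL. Mitochondria in state 4 were kept in pH 7.2 medium (200 mM sucrose, 10 mM phosphate, 2 mM MgCl₂, 1 mM EDTA, 10 mM succinate, 1 μg rotenone). They were titrated with compound in Me₂SO, and O₂ uptake was read by Galvani electrode. The minimum concentration giving maximal respiration release was taken; values are means of ≥3 runs.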

Experiment [2] is filed under the species Rattus norvegicus. The experiment in a line: Respiration rate of electron transport protein complex in rat liver mitochondria […] assessed as oxygen consumption at 1 uM in presence of glutamate and malate. A digest of the protocol:
(§2)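 Oxygen uptake by rat liver mitochondria (3.0 mg protein) was measured with a Clark-type electrode at 25 °C. Medium at pH 7.4 held 200 mM sucrose, 10 mM potassium phosphate, 2 mM MgCl₂ and 1 mM EDTA. Substrate was 10 mM glutamate plus 10 mM malate.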

The species named for experiment [3] is Rattus norvegicus. The experiment is described as follows: Respiration rate of electron transport protein complex in rat liver mitochondria […] assessed as oxygen consumption at 2 uM in presence of glutamate and malate. A digest of the protocol: as §2
For experiment [4], the species on record is Rattus norvegicus. The experiment in a line: Respiration rate of electron transport protein complex in rat liver mitochondria […] assessed as oxygen consumption at 5 uM in presence of glutamate and malate. A digest of the protocol: as §2
Experiment [5] is filed under the species Rattus norvegicus. The experiment is described as follows: Respiration rate of electron transport protein complex in rat liver mitochondria […] assessed as oxygen consumption at 1 uM in presence of succinate. In a few lines: (§3)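 State 4 respiration of rat liver mitochondria (3.0 mg protein, 25 °C) was followed with a Clark-type electrode. Medium was pH 7.4 with 200 mM sucrose, 10 mM potassium phosphate, 2 mM MgCl₂ and 1 mM EDTA. Substrate was 10 mM succinate with 1 μg rotenone.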

The species named for experiment [6] is Rattus norvegicus. The experiment in a line: Respiration rate of electron transport protein complex in rat liver mitochondria […] assessed as oxygen consumption at 2 uM in presence of succinate. A digest of the protocol: as §3
For experiment [7], the species on record is Rattus norvegicus. The experiment in a line: Respiration rate of electron transport protein complex in rat liver mitochondria […] assessed as oxygen consumption at 1 uM in presence of ascorbate and TMPD. In a few lines:
(§4)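 Rat liver mitochondria at 3.0 mg protein in pH 7.4 medium (200 mM sucrose, 10 mM potassium phosphate, 2 mM MgCl₂, 1 mM EDTA), 25 °C. Substrate was 10 mM ascorbate plus 200 μM TMPD, with 2 μg rotenone. State 4 respiration was read as oxygen uptake on a Clark-type electrode.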

The species entered for experiment [8] is Rattus norvegicus. The experiment is described as follows: Respiration rate of electron transport protein complex in rat liver mitochondria […] assessed as oxygen consumption at 2 uM in presence of ascorbate and TMPD. A digest of the protocol:
as §4

For experiment [9], the species on record is Rattus norvegicus. The experiment is described as follows: Respiration rate of electron transport protein complex in rat liver mitochondria […] assessed as oxygen consumption at 5 uM in presence of ascorbate and TMPD. A digest of the protocol:
as §4

Experiment [10] can be described thus: Uncoupling of electron transport protein complex in alkyl pyridine carbonyldithiocarbazates-stimulated rat liver mitochondria up to 100 uM. In a few lines:
as §1

The nature of experiment [11]: Uncoupling of electron transport protein complex in alkyl pyridine carbonyldithiocarbazates-stimulated rat liver mitochondria up to 500 uM. A digest of the protocol:
as §1

The species named for experiment [12] is Rattus norvegicus. The experiment is described as follows: Respiration rate of electron transport protein complex in rat liver mitochondria […] assessed as oxygen consumption at 6 uM in presence of ascorbate and TMPD. A digest of the protocol: as §4

`CCCCSC(=S)NNC(=O)c1ccncc1`: in experiment [1], the Activity came to 62.5 µM.

For `CCCCCCCCSC(=S)NNC(=O)c1ccccn1`, the Activity in [1] was 3.7 µM.

Turning to `CCCCCCCCCSC(=S)NNC(=O)c1cccnc1`, the Activity in experiment [1] stood at 1.1 µM; in the experiment listed under Rattus norvegicus [2] it was 125 min⁻¹; in the experiment listed under Rattus norvegicus [3], 178 min⁻¹; in the experiment filed under Rattus norvegicus [4], 263 min⁻¹; in the experiment listed under Rattus norvegicus [5], 250 min⁻¹; in the experiment listed under Rattus norvegicus [6] it was 300 min⁻¹. Besides, the Activity is 208 min⁻¹ in the experiment filed under Rattus norvegicus [7], 227 min⁻¹ in the experiment listed under Rattus norvegicus [8] and 236 min⁻¹ in the experiment filed under Rattus norvegicus [9].

With `CCCSC(=S)NNC(=O)c1cccnc1`, the Activity in experiment [1] was 370 µM.

Regarding `CCCCCCCSC(=S)NNC(=O)c1ccccn1`, the Activity in experiment [1] worked out at 4.7 µM.

For the molecule `CCCCCCSC(=S)N(C)NC(=O)c1ccccn1`, the outcome in experiment [10] was inactive.

With `CCCSC(=S)NNC(=O)c1ccccn1`, in [1], the Activity was determined as 290 µM.

`CCCCCCCSC(=S)N(C)NC(=O)c1ccccn1`: in experiment [10], the outcome was inactive.

As to `CCCCCCCSC(=S)NN`, in experiment [1], the Activity was 140 µM.

For `CCCCSC(=S)NNC(=O)c1cccnc1`, in experiment [1], the Activity was determined as 360 µM.

Take `CCCCCCSC(=S)NN`: the Activity in experiment [1] turned out to be 350 µM.

Regarding `CCCCCSC(=S)NN`, the Activity in [1] worked out at 900 µM.

In the case of `CCCCCCCCSC(=S)N(C)NC(=O)c1ccccn1`, in experiment [10], the outcome was inactive.

In the case of `CCSC(=S)NNC(=O)c1ccccn1`, in experiment [1], the Activity stood at 1280 µM.

For `CCSC(=S)NNC(=O)c1ccncc1`, the Activity in experiment [1] is 1200 µM.

As for `CCCCCCCCSC(=S)NNC(=O)c1cccnc1`, the Activity in [1] was found to be 1.3 µM.

For `CCCCCSC(=S)NNC(=O)c1ccncc1`, the Activity in experiment [1] came out at 17.5 µM.

On to `CCCCCCSC(=S)NNC(=O)c1ccncc1`, for which, in [1], the Activity was 6.58 µM.

`CCCCCSC(=S)NNC(=O)c1cccnc1`: in experiment [1], the Activity worked out at 105 µM.

`CCCCSC(=S)NNC(=O)c1ccccn1`: the Activity in experiment [1] turned out to be 240 µM.

`CSC(=S)NNC(=O)c1ccncc1`: in experiment [1], the Activity is 1900 µM.

For `CCCCCCCCSC(=S)NNC(=O)c1ccncc1`, the Activity in [1] stood at 0.84 µM.

On to `CCCCCSC(=S)N(C)NC(=O)c1ccccn1`, for which the result in [11] was inactive.

`CCCCCCSC(=S)NNC(=O)c1ccccn1`: the Activity in [1] came out at 50 µM.

Take `CCSC(=S)NNC(=O)c1cccnc1`: in [1], the Activity turned out to be 1000 µM.

In the case of `CCCCCCCCCSC(=S)NNC(=O)c1ccncc1`, the Activity was 0.86 µM in experiment [1]; 178 min⁻¹ in the experiment filed under Rattus norvegicus [2]; 278 min⁻¹ in the experiment listed under Rattus norvegicus [3]; 361 min⁻¹ in the experiment filed under Rattus norvegicus [5]; 214 min⁻¹ in the experiment filed under Rattus norvegicus [7]; 222 min⁻¹ in the experiment listed under Rattus norvegicus [8]. Moreover, the Activity in the experiment filed under Rattus norvegicus [9] was determined as 250 min⁻¹.

As to `CSC(=S)NNC(=O)c1cccnc1`, in experiment [1], the Activity turned out to be 2160 µM.

Regarding `CCCCCCCSC(=S)NNC(=O)c1cccnc1`, the Activity in experiment [1] came to 14 µM.

`CCCSC(=S)NNC(=O)c1ccncc1`: the Activity in experiment [1] was determined as 109 µM.

Consider `CCCCCSC(=S)NNC(=O)c1ccccn1`, for which, in experiment [1], the Activity came out at 90 µM.

As for `CCCCCCCCCS/C(S)=N/NC(=O)c1ccccn1`, the Activity in experiment [1] was determined as 2.9 µM; in the experiment listed under Rattus norvegicus [2], 89 min⁻¹; in the experiment filed under Rattus norvegicus [3] it was 111 min⁻¹; in the experiment listed under Rattus norvegicus [4], 180 min⁻¹; in the experiment filed under Rattus norvegicus [5], 167 min⁻¹; in the experiment filed under Rattus norvegicus [6], 250 min⁻¹. The Activity came out at 220 min⁻¹ in the experiment listed under Rattus norvegicus [7] and 248 min⁻¹ in the experiment filed under Rattus norvegicus [12].

`CSC(=S)NNC(=O)c1ccccn1`: the Activity in experiment [1] was found to be 1870 µM.

As to `CCCCCCSC(=S)NNC(=O)c1cccnc1`, the Activity in experiment [1] came to 89 µM.

For `CCCCCCCCCSC(=S)N(C)NC(=O)c1ccccn1`, the result in experiment [10] was inactive.

As to `CCCCCCCSC(=S)NNC(=O)c1ccncc1`, the Activity in experiment [1] is 1.95 µM.
